From ChEMBL document CHEMBL3098013, “Novel pyrazole integrated 1,3,4-oxadiazoles: synthesis, characterization and antimicrobial evaluation” (2014) come the findings set out here.

Holding throughout (type): functional
The test system of experiment [1] is Escherichia coli. Kind of experiment: Antimicrobial activity against Escherichia coli MTCC 724 at 100 ug/ml after 24 hrs by disc diffusion method. The note with it: MTCC 724, 24 h, read-out: DIZ. The essentials:
(§1)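 Agar diffusion read-out is the diameter of the inhibition zone in mm. Each test was run in six replicates and reported as mean ± standard deviation, taken from at least three determinations.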
Background: In agar diffusion tests the substance spreads into inoculated agar from a disc or well.

The test system of experiment [2] is Bacillus cereus. Kind of experiment: Antimicrobial activity against Bacillus cereus MTCC 8372 at 50 ug/ml after 24 hrs by disc diffusion method. The note with it: MTCC 8372, 24 h, read-out: DIZ. The essentials: as §1
The test system of experiment [3] is Fusarium verticillioides. The experiment is described as follows: Antimicrobial activity against Fusarium moniliforme MTCC 156 at 50 ug/ml after 48 hrs by disc diffusion method. The essentials: as §1
In experiment [4] the test system is Aspergillus flavus. Kind of experiment: Antimicrobial activity against Aspergillus flavus MTCC 873 at 50 ug/ml after 48 hrs by disc diffusion method. The essentials:
as §1

The test system of experiment [5] is Klebsiella pneumoniae. The experiment is described as follows: Antimicrobial activity against Klebsiella pneumoniae MTCC 3384 after 24 hrs by microdilution method. The note with it: MTCC 3384, 24 h. The essentials:
(§2)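 The minimal inhibitory concentration was determined by dilution, alongside minimal bactericidal concentration for bacterial strains and minimal fungicidal concentration for fungal strains. Tests were run in six replicates, and the value is the mean of at least three determinations.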
On the technique in general: In broth dilution the organism is exposed to a series of concentrations in liquid medium.

Experiment [6] has as its system Staphylococcus aureus. The experiment is described as follows: Antimicrobial activity against Staphylococcus aureus MTCC 96 after 24 hrs by microdilution method. The note with it: MTCC 96, 24 h. The essentials:
as §2

In experiment [7] the test system is Fusarium verticillioides. Kind of experiment: Antimicrobial activity against Fusarium moniliforme MTCC 156 at 100 ug/ml after 48 hrs by disc diffusion method. A digest of the protocol: as §1
Experiment [8] relates to Klebsiella pneumoniae. Kind of experiment: Antimicrobial activity against Klebsiella pneumoniae MTCC 3384 at 50 ug/ml after 24 hrs by disc diffusion method. The note with it: MTCC 3384, 24 h, read-out: DIZ. A digest of the protocol: as §1
Experiment [9] relates to Aspergillus niger. The experiment is described as follows: Antimicrobial activity against Aspergillus niger MTCC 281 at 50 ug/ml after 48 hrs by disc diffusion method. A digest of the protocol: as §1
The test system of experiment [10] is Aspergillus flavus. Kind of experiment: Antimicrobial activity against Aspergillus flavus MTCC 873 after 48 hrs by microdilution method. A digest of the protocol: as §2
Experiment [11] has as its system Escherichia coli. The experiment is described as follows: Antimicrobial activity against Escherichia coli MTCC 724 at 50 ug/ml after 24 hrs by disc diffusion method. The conditions noted are these: MTCC 724, 24 h, read-out: DIZ. A digest of the protocol:
as §1

The test system of experiment [12] is Aspergillus flavus. The experiment is described as follows: Antimicrobial activity against Aspergillus flavus MTCC 873 at 100 ug/ml after 48 hrs by disc diffusion method. A digest of the protocol:
as §1

Experiment [13] deals with Fusarium verticillioides. Kind of experiment: Antimicrobial activity against Fusarium moniliforme MTCC 156 after 48 hrs by microdilution method. The essentials:
as §2

The subject of experiment [14] is Fusarium oxysporum. The experiment is described as follows: Antimicrobial activity against Fusarium oxysporum MTCC 284 after 48 hrs by microdilution method. A digest of the protocol:
as §2

Experiment [15] concerns Staphylococcus aureus. Kind of experiment: Antimicrobial activity against Staphylococcus aureus MTCC 96 at 50 ug/ml after 24 hrs by disc diffusion method. The note with it: MTCC 96, 24 h, read-out: DIZ. A digest of the protocol:
as §1

Experiment [16] concerns Fusarium oxysporum. The experiment is described as follows: Antimicrobial activity against Fusarium oxysporum MTCC 284 at 50 ug/ml after 48 hrs by disc diffusion method. The essentials:
as §1

Experiment [17] relates to Staphylococcus aureus. The experiment is described as follows: Antimicrobial activity against Staphylococcus aureus MTCC 96 at 100 ug/ml after 24 hrs by disc diffusion method. The conditions noted are these: MTCC 96, 24 h, read-out: DIZ. A digest of the protocol: as §1
In experiment [18] the test system is Aspergillus niger. Kind of experiment: Antimicrobial activity against Aspergillus niger MTCC 281 after 48 hrs by microdilution method. A digest of the protocol:
as §2

For experiment [19], the system named is Klebsiella pneumoniae. Kind of experiment: Antimicrobial activity against Klebsiella pneumoniae MTCC 3384 at 100 ug/ml after 24 hrs by disc diffusion method. The note with it: MTCC 3384, 24 h, read-out: DIZ. A digest of the protocol:
as §1

Experiment [20] relates to Fusarium oxysporum. The experiment is described as follows: Antimicrobial activity against Fusarium oxysporum MTCC 284 at 100 ug/ml after 48 hrs by disc diffusion method. The essentials:
as §1

For experiment [21], the system named is Escherichia coli. The experiment is described as follows: Antimicrobial activity against Escherichia coli MTCC 724 after 24 hrs by microdilution method. The conditions noted are these: MTCC 724, 24 h. A digest of the protocol: as §2
For experiment [22], the system named is Bacillus cereus. Kind of experiment: Antimicrobial activity against Bacillus cereus MTCC 8372 after 24 hrs by microdilution method. The note with it: MTCC 8372, 24 h. A digest of the protocol: as §2
Experiment [23] has as its system Aspergillus niger. Kind of experiment: Antimicrobial activity against Aspergillus niger MTCC 281 at 100 ug/ml after 48 hrs by disc diffusion method. A digest of the protocol: as §1
The test system of experiment [24] is Bacillus cereus. The experiment is described as follows: Antimicrobial activity against Bacillus cereus MTCC 8372 at 100 ug/ml after 24 hrs by disc diffusion method. The conditions noted are these: MTCC 8372, 24 h, read-out: DIZ. The essentials: as §1

In brackets after ≈: the same amount, converted by molar mass.

As a reminder, the MBC is the lowest tested concentration that kills the bacteria rather than only halting them. One may read the MIC as the lowest concentration found to suppress growth. Read a low MIC as a more susceptible organism. As for `Cc1c(-c2nnc(-c3ccc(Cl)cc3)o2)c(-c2ccccc2)nn1-c1ccccc1`, the zone of inhibition at 100 µg/mL stood at 12 mm in the experiment on Escherichia coli [1]; 8 mm in the experiment on Fusarium verticillioides [7] (MTCC 156, 48 h, read-out: DIZ); 16 mm with Aspergillus flavus [12] (MTCC 873, 48 h, read-out: DIZ); 10 mm with Staphylococcus aureus [17]; 12 mm with Klebsiella pneumoniae [19]; 8 mm in the experiment with Fusarium oxysporum [20] (MTCC 284, 48 h, read-out: DIZ). In addition, the zone of inhibition at 100 µg/mL in the experiment with Aspergillus niger [23] (MTCC 281, 48 h, read-out: DIZ) stood at 24 mm; in the experiment on Bacillus cereus [24] it was 8 mm. Besides, the zone of inhibition at 50 µg/mL was 4 mm with Bacillus cereus [2]; 6 mm with Fusarium verticillioides [3] (MTCC 156, 48 h, read-out: DIZ); 14 mm with Aspergillus flavus [4] (MTCC 873, 48 h, read-out: DIZ); 6 mm with Klebsiella pneumoniae [8]; 9 mm in the experiment with Aspergillus niger [9] (MTCC 281, 48 h, read-out: DIZ); 10 mm in the experiment with Escherichia coli [11]. The zone of inhibition at 50 µg/mL in the experiment with Staphylococcus aureus [15] came out at 5 mm; with Fusarium oxysporum [16] (MTCC 284, 48 h, read-out: DIZ), 4 mm. The MBC against Klebsiella pneumoniae [5] is 220 µg/mL (≈ 533 µM); against Staphylococcus aureus [6], 250 µg/mL (≈ 606 µM); with Escherichia coli [21], 235 µg/mL (≈ 569 µM); in the experiment with Bacillus cereus [22], 240 µg/mL (≈ 581 µM). The MIC in the experiment on Klebsiella pneumoniae [5] amounted to 30 µg/mL (≈ 72.7 µM); against Staphylococcus aureus [6], 45 µg/mL (≈ 109 µM); with Aspergillus flavus [10] (MTCC 873, 48 h) it was 30 µg/mL (≈ 72.7 µM); in the experiment with Fusarium verticillioides [13] (MTCC 156, 48 h), 55 µg/mL (≈ 133 µM); with Fusarium oxysporum [14] (MTCC 284, 48 h), 40 µg/mL (≈ 96.9 µM); with Aspergillus niger [18] (MTCC 281, 48 h), 25 µg/mL (≈ 60.6 µM). Also, the MIC was found to be 35 µg/mL (≈ 84.8 µM) with Escherichia coli [21] and 40 µg/mL (≈ 96.9 µM) in the experiment on Bacillus cereus [22]. The MFC in the experiment on Aspergillus flavus [10] (MTCC 873, 48 h) turned out to be 230 µg/mL (≈ 557 µM); against Fusarium verticillioides [13] (MTCC 156, 48 h), 300 µg/mL (≈ 727 µM); against Fusarium oxysporum [14] (MTCC 284, 48 h) it was 275 µg/mL (≈ 666 µM); against Aspergillus niger [18] (MTCC 281, 48 h), 215 µg/mL (≈ 521 µM).
Turning to `CN(C)[C@@H]1C(O)=C(C(N)=O)C(=O)[C@@]2(O)C(O)=C3C(=O)c4c(O)cccc4[C@@](C)(O)[C@H]3C[C@@H]12` [TETRACYCLINE], the zone of inhibition at 100 µg/mL in the experiment with Escherichia coli [1] came out at 30 mm; in the experiment on Staphylococcus aureus [17], 20 mm; with Klebsiella pneumoniae [19], 20 mm; in the experiment on Bacillus cereus [24], 21 mm. In addition, the zone of inhibition at 50 µg/mL stood at 10 mm in the experiment with Bacillus cereus [2], 12 mm in the experiment with Klebsiella pneumoniae [8], 18 mm in the experiment with Escherichia coli [11] and 9 mm with Staphylococcus aureus [15]. For the same compound, the MBC against Klebsiella pneumoniae [5], against Staphylococcus aureus [6], in the experiment with Escherichia coli [21] and against Bacillus cereus [22] was 120 µg/mL (≈ 270 µM) throughout. In addition, the minimal inhibitory concentration (MIC) against Klebsiella pneumoniae [5] stood at 8 µg/mL (≈ 18 µM); with Staphylococcus aureus [6], 10 µg/mL (≈ 22.5 µM); in the experiment on Escherichia coli [21], 12 µg/mL (≈ 27 µM); in the experiment with Bacillus cereus [22], 4 µg/mL (≈ 9 µM).
Take NYSTATIN: the inhibition zone (IZ) with Fusarium verticillioides [3] was 12 mm; in the experiment with Aspergillus flavus [4], 16 mm; with Fusarium verticillioides [7], 28 mm; in the experiment with Aspergillus niger [9], 10 mm; in the experiment on Aspergillus flavus [12], 20 mm; in the experiment on Fusarium oxysporum [16], 16 mm. Besides, the results for the inhibition zone (IZ) with Fusarium oxysporum [20] and in the experiment with Aspergillus niger [23] were 30 mm and 25 mm, respectively. The MFC in the experiment with Aspergillus flavus [10], in the experiment with Fusarium verticillioides [13], in the experiment with Fusarium oxysporum [14] and in the experiment with Aspergillus niger [18] was 100 µg/mL throughout. For the same compound, the minimum inhibitory concentration (MIC) against Aspergillus flavus [10] came out at 8 µg/mL; with Fusarium verticillioides [13], 12 µg/mL; with Fusarium oxysporum [14], 15 µg/mL; against Aspergillus niger [18], 10 µg/mL.
